# Hits are enriched below; roughly 2.9% of the tested compounds scored in any of these assays.
# S100A4 MyoIIA – inhibitors of human S100A4 binding to myosin IIA peptide; S100A4/TAMRA-MyoIIA peptide fluorescence polarization; inhibition, % at 10.7 µM; 360,000 tested, 0.14% active; AID 652163;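 active = mean inhibition of at least 70% across replicates, with every replicate also reaching that level; inconclusive = mean inhibition reaches 70% but some replicates fall short; inactive = mean inhibition below 70%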
# Target sequence (P26447 whole entry, looked up): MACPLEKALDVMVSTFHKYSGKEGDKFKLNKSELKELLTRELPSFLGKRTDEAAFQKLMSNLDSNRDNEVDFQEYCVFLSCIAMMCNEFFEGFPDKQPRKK
#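 Assay system: human S100A4 monomer with TAMRA-labelled myosin IIA peptide / Buffer or medium: Calcium-containing HEPES buffer, pH 7.2 / Reagent: TAMRA-labelled myosin IIA heavy-chain peptide probe, 5 nM / Compound: one dose per compound / Timing: polarization read 5 min after assay mix addition, stable 5–60 min / Benchmarks: neutral control DMSO, positive control TFP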
# DENV2 CPE rescue – inhibitors of DENV2 cytopathic effect | DENV2-infected cells, cytopathic effect rescue, plate reader | CPE inhibition, % at 9.99 µM | 350,000 tested, 1.7% active; in the data active = CPE inhibition above about 20%, passing the limit was not always enough; inconclusive = no clear call, values can overlap the other calls; tested in BHK-21 cells;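 also: 0% = median of neutral control wells and 100% = median of positive control wells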
# C2C12 statin – protects C2C12 myotubes from simvastatin toxicity; 330,000 tested, 0.78% active; rescue of ATP level, % at 7.49 µM; ATP luminescence, 48 h; scaled: DMSO 0, geranylgeraniol control 100;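 active = mean ATP rescue above about 67%, or every replicate alone reaching that limit, limit read from the data, passing the limit was not always enough; inconclusive = no clear call, values can overlap the other calls; inactive = mean under the limit and some replicate under it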;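 also: myotubes were challenged with 10 µM simvastatin during compound exposure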
# PGC1a acetyl inh – lowers PGC1a acetylation signal in U2OS cells | AlphaScreen anti-acetyl-lysine; with virally co-expressed GCN5 acetyltransferase | inhibition, % at 15.6 µM | 350,000 tested, 0.17% active | AID 651687;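 active = every replicate shows inhibition of at least 40%; inconclusive = mean inhibition at least 40% but some replicate below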;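 also: 0% = neutral control wells and 100% = positive control wells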
# SIRT5 block – sirtuin-5 (human) deacylase inhibition; Q9NXA8; Purified SirT5, succinyl-peptide AMC, trypsin-coupled fluorescence; inhibition, % at 15 µM; 330,000 tested, 1.1% active; AID 652115; in the data active = inhibition above about 15%; inconclusive = no clear call, values can overlap the other calls
# Target sequence (Q9NXA8 whole entry, looked up): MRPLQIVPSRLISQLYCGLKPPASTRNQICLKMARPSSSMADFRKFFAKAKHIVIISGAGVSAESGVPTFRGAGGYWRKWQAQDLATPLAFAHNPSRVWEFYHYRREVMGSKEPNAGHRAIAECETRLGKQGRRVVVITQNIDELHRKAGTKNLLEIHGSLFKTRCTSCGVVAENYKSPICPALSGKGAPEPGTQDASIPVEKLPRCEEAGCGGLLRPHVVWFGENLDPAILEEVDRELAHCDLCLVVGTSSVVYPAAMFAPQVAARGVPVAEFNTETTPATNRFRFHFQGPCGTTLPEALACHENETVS
# Starred values were filed as active, the others as inactive; ? = inconclusive; · = no result given.
SMILES,S100A4 MyoIIA,DENV2 CPE rescue,C2C12 statin,PGC1a acetyl inh,SIRT5 block
Cc1ccc(S(=O)(=O)N[C@H]2C=C[C@H](CC(=O)NC3CCCCC3)O[C@@H]2CO)cc1,6.7,2.1,4.0,-12.8,2.2
N[C@@H](Cc1cc(I)c(O)c(I)c1)C(=O)O,-0.8,-1.7,0.2,-1.0,32.9*
Cc1ccc(S(=O)(=O)N2CCCSCC2)cc1,·,·,113.9*,-26.5,·
COc1ccc(CN2C[C@H](C)[C@H](OC)CN(C)C(=O)c3cc(NC(=O)c4nc5ccccc5s4)ccc3OC[C@@H]2C)cc1,-6.7,22.0*,15.9,-16.4,·
C[C@H]1CCCCO[C@@H](CN(C)C(=O)Nc2ccc(F)cc2)[C@@H](C)CN([C@@H](C)CO)C(=O)c2cc(NS(=O)(=O)c3ccc(Cl)cc3)ccc2O1,5.4,-6.6,·,11.1,0.8
CCOC(=O)C1=C(C)N(CCCCCC(=O)O)C(=O)NC1c1ccccc1Cl (centres undefined),-0.4,1.1,104.8*,6.5,·
NC(=O)CSc1nc2ccccc2n1-c1ccccc1,5.7,·,-12.2,3.0,26.1*
CC(=O)N1c2ccccc2[C@H](C)[C@H]1C,1.6,69.6*,7.2,-7.5,·
O=C(Nc1ccccc1F)N1CCCCN2[C@H](CO)[C@@H](c3ccc(C#Cc4ccccc4)cc3)[C@@H]2C1,-3.6,20.8*,·,-44.2,5.5
Cc1ccc(S(=O)(=O)N(C)C[C@H]2Oc3ccc(NC(=O)Cn4cnnn4)cc3CC(=O)N([C@H](C)CO)C[C@@H]2C)cc1,-8.7,2.5,-44.8,0.0,2.2
O=C(NCC1CCCO1)c1ccc(S(=O)(=O)Nc2ccccc2F)cc1 (centres undefined),4.4,101.2*,·,·,-3.7
C[C@@H]1CN([C@@H](C)CO)C(=O)c2cc(-c3ccccc3F)cnc2O[C@@H]1CN(C)Cc1ccc(F)cc1,6.3,?,-6.2,5.5,4.6
N#Cc1c(SCC(=O)Nc2nccs2)sc2c(O)cc(=O)[nH]c12,-9.9,-1.6,10.4,·,25.6*
Nc1ccn(CC(=O)N[C@H](CO)Cc2c[nH]c3ccccc23)c(=O)n1,-0.4,-8.1,124.4*,-7.5,-7.5
C[C@H](CO)N1C[C@H](C)[C@@H](CN(C)C(=O)C2CC2)Oc2ncc(C#CC3CCCC3)cc2C1=O,-11.1,25.3*,3.6,-0.8,0.0
C[C@H]1CN([C@@H](C)CO)C(=O)c2cc(NC(=O)Nc3cccc4ccccc34)ccc2O[C@@H]1CN(C)S(=O)(=O)c1ccc(Cl)cc1,-14.3,-1.6,-37.9,-6.3,-2.4
O=C(c1ccc[nH]1)N1O[C@@H]2C=C[C@H]1C2,0.4,61.6*,2.0,-7.0,·
O=C1c2ccccc2NC(c2cccc(F)c2)N1Cc1ccco1 (centres undefined),-6.5,-2.3,114.5*,-14.8,-8.4
CC(C)=CCCC1=CC[C@H]2[C@@H](C1)C(C(C)C)=CC(=O)[C@@]2(C)O,-2.6,-13.6,·,·,·
COc1ccc2c(c1)OC[C@H]1[C@H]2N2C(=O)c3cc(Cl)ccc3NC(=O)[C@@]2(C)[C@H]1c1ccccc1,·,·,-7.6,·,·
CC(Sc1ccccn1)C(=O)Nc1ccc2c(c1)OCCO2 (centres undefined),-4.8,26.9*,4.7,·,0.7
C[C@H](CO)N1C[C@H](C)[C@H](CN(C)Cc2ccc(-c3ccccc3)cc2)Oc2ccc(NC(=O)Nc3cccc4ccccc34)cc2C1=O,-3.5,25.1*,-68.0,8.9,2.3
COc1cccc(CN2CC3(C2)CN(C(=O)Nc2ccc(F)cc2)[C@H](CO)c2c3c3ccc(OC)cc3n2C)c1,5.2,10.2,·,·,9.0
C[C@@H]1ON(C)[C@H]2C[C@H]3c4cc(-c5ccccc5)ccc4CCN3C[C@@H]12,10.3,11.6,·,·,0.0
COCCN1Cc2cccc(C(=O)Nc3cc(C)cc(C)c3)c2C1=O,·,·,·,-3.7,·
SMILES,S100A4 MyoIIA,DENV2 CPE rescue,C2C12 statin,PGC1a acetyl inh,SIRT5 block
COc1ccc(-c2ccc([C@H]3[C@H](C#N)N(C(=O)c4cccnc4)[C@H]3CO)cc2)cc1,-3.0,?,14.0,-11.6,-1.1
C[C@@H]1CN([C@H](C)CO)C(=O)Cc2cc(NS(=O)(=O)c3cccs3)ccc2O[C@H]1CN(C)C(=O)Nc1ccc(C(F)(F)F)cc1,18.0,-3.0,-11.3,-2.6,2.7
CNC[C@H]1Oc2ccc(NS(=O)(=O)c3cn(C)cn3)cc2C(=O)N([C@H](C)CO)C[C@@H]1C,-4.5,3.8,36.1,-0.9,-2.9
COc1ccc(NC(=O)N(C)C[C@H]2Oc3ccc(NS(=O)(=O)c4ccccc4)cc3C(=O)N([C@H](C)CO)C[C@@H]2C)cc1,-5.9,29.1*,7.6,-5.1,-2.3
OCC[C@H]1C[C@@H](O)[C@H](O)[C@@]2(CCc3ccccc3CO2)O1,-12.1,48.0*,-13.8,6.2,-6.7
COc1cccc(/C=N/NC(=O)C(=O)N/N=C/c2cccc(OC)c2OC)c1OC,17.1,85.0*,·,·,-2.8
COc1ccccc1CN1[C@H](CO)[C@@H](c2ccccc2)C12CN(C(=O)c1ccccn1)C2,-0.7,88.6*,·,5.0,-0.9
COc1ccc(S(=O)(=O)Nc2cccc3c2O[C@@H](CN(C)S(=O)(=O)c2ccc(F)cc2)[C@@H](C)CN([C@H](C)CO)C3=O)cc1,0.0,-2.5,2.6,11.9,3.7
CO[C@@H]1CN(C)C(=O)c2cc(NC(=O)Nc3cccc(F)c3)ccc2OC[C@H](C)N(C(=O)Nc2c(C)noc2C)C[C@@H]1C,-18.5,-7.1,-22.0,·,-0.6
COc1ccc(S(=O)(=O)Nc2ccc3c(c2)CC(=O)N([C@@H](C)CO)C[C@H](C)[C@@H](CN(C)Cc2ccc(Cl)c(Cl)c2)O3)cc1,-0.9,-8.0,122.2*,-16.4,8.9
CC(=O)NC(Cc1ccccc1)C(=O)O (centres undefined),-0.3,56.3*,-4.6,-6.9,2.1
O=C1OCCN1S(=O)(=O)Nc1ccccc1,5.0,11.2,10.5,·,-0.3
COc1ccc(S(=O)(=O)Nc2ccc3c(c2)C(=O)N([C@H](C)CO)C[C@@H](C)[C@H](CN(C)CC2CC2)O3)cc1,-3.3,8.9,-9.7,7.2,-0.3
O=C1c2ccccc2NC(c2ccc(-c3cccc(F)c3)o2)N1O (centres undefined),4.7,-3.3,-3.1,·,-2.1
COc1ccc(OCC(=O)Nc2ccc3c(c2)CCC3)cc1,5.3,?,6.7,6.1,-0.8
O=C(Nc1cc(F)ccc1F)N[C@H]1CC[C@@H](CCNC(=O)c2cnccn2)O[C@@H]1CO,-33.7,-7.1,-11.0,-1.8,0.5
C[C@@H](O)C#Cc1ccc([C@H]2[C@H](CO)N3CCCCN(C(=O)Nc4ccccc4)C[C@@H]23)cc1,55.8,-11.4,11.7,3.6,4.1
